Results pooled from the literature.
Protocols differ between the studies behind these lines.
Read-out: metabolic stability
Matrix: liver microsomes

Compound | system | conditions | compound remaining [%]
CS(=O)(=O)c1ccc(-c2cnc(N)c(-c3ccc(C(F)(F)F)nc3)c2)cc1 | male CD-1 mouse | 1 µM, 30 min | > 99
CC[C@H](C)C(=O)O[C@H]1C[C@@H](C)C=C2C=C[C@H](C)[C@H](CC[C@@H]3C[C@@H](O)CC(=O)O3)[C@H]21 | mouse | 1 µM, 5 min, pH 7.4 | 0.85
N#Cc1ccc(C[C@@H](NC(=O)Nc2ccc([N+](=O)[O-])cc2)C(=O)NCC2(c3ccccc3)CC2)cc1 | rat | 10 µM, 30 min, pH 7.4 | > 20
CCCn1nc(C(=O)N(C)C)c2c1CCC(NCc1ccc(F)cc1)C2 (centres unmarked) | mouse | 10 µM, 1 h | < 25
[O-][S+](CCN1CCCN(CC(O)Cc2ccccc2)CC1)C(c1ccc(F)cc1)c1ccc(F)cc1 (centres unmarked) | rat | 10 µM, 1 h, pH 7.4 | 0
CCCn1nc(C(=O)N2CCCCC2)c2c1CCC(NCc1ccc(N3CCCCC3)cc1)C2 (centres unmarked) | mouse | 10 µM, 1 h | 47
Cc1ccc2c(c1)nc(CCc1cccc3cccnc13)n2-c1ccccc1 | rat | 1.5 µM, 45 min | 0.05
CCCn1nc(C(=O)N2CCCCC2)c2c1CCC(N1CCc3ccccc3C1)C2 (centres unmarked) | mouse | 10 µM, 1 h | < 25
Cc1ccc2c(c1)nc(/C=C/c1cccc3cccnc13)n2-c1ccccc1 | rat | 1.5 µM, 5 min | 75.4
Cc1ncsc1-c1ccc(CNC(=O)[C@@H]2C[C@@H](O)CN2C(=O)[C@@H](NC(=O)CCCCCCCCCCNC(=O)O[C@H]2C[C@@H](C)C=C3C=C[C@H](C)[C@H](CC[C@@H]4C[C@@H](O)CC(=O)O4)[C@H]32)C(C)(C)C)cc1 | mouse | 1 µM, 45 min, pH 7.4 | 1.42
N#Cc1ccc(C[C@H](NC(=O)Nc2ccc(F)cc2)C(=O)NCC2(c3ccc(OC(F)(F)F)cc3)CC2)cc1 | rat | 10 µM, 30 min, pH 7.4 | > 80
